≈ marks a conversion by molar mass, not a printed value. Calls of active or inactive are those of the source. The calls are words filed in the database; no cut-off is given here.
Key:
Bacillus subtilis = assay: Antimicrobial activity against Bacillus subtilis ATCC 6633 by broth dilution technique; assay type: functional
Outline: (§1)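 Broth dilution in Mueller Hinton Broth. Compounds are dissolved in DMSO (never above 1% v/v final) and serially diluted. MIC is the lowest concentration giving complete growth inhibition.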

Enterococcus faecalis = assay: Antimicrobial activity against Streptococcus faecalis by broth dilution technique; assay type: functional; outline: as §1
Escherichia coli = assay: Antimicrobial activity against Escherichia coli SPA27 upto 100 ug/ml by broth dilution technique; assay type: functional, organism-based; outline: as §1
Saccharomyces cerevisiae [1] = assay: Antimicrobial activity against Saccharomyces cerevisiae ATCC 9763 upto 100 ug/ml by broth dilution technique; assay type: functional, organism-based
Outline: (§2)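 Fungi are tested by Sabouraud Liquid Medium dilution. Compounds are in DMSO, with DMSO at most 1% v/v final. Inoculum is 1×10³ fungi/mL, incubated 48 h at 30 °C. MIC is the lowest concentration completely inhibiting growth. For MFC, 100 µL of clear mixtures is subcultured into 1 mL fresh medium and read after 48 h at 30 °C.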

Candida tropicalis [2] = assay: Antimicrobial activity against Candida tropicalis ATCC 1369 upto 100 ug/ml by broth dilution technique; assay type: functional, organism-based; outline: as §2
[3] = system: Staphylococcus epidermidis; assay: Antimicrobial activity against penicillin-resistant Staphylococcus epidermidis by broth dilution technique; assay type: functional
Outline: (§3)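 Broth dilution in Mueller Hinton Broth with compounds predissolved in DMSO (at most 1% v/v). Final concentrations ranged from 100 to 0.0015, and the inoculum was 5.10⁴ bacteria/mL. Plates were incubated at 37 °C for 24 h. MIC was taken as the lowest concentration giving complete growth inhibition.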

Streptococcus agalactiae = assay: Antimicrobial activity against Streptococcus agalactiae by broth dilution technique; assay type: functional; outline: as §1
Enterococcus faecium = assay: Antimicrobial activity against Streptococcus faecium by broth dilution technique; assay type: functional; outline: as §1
Aspergillus niger [4] = assay: Antimicrobial activity against Aspergillus niger ATCC 6275 upto 100 ug/ml by broth dilution technique; assay type: functional, organism-based; outline: as §2
Bacillus thuringiensis = assay: Antimicrobial activity against Bacillus thuringiensis var. kurstaki BGSC 4D1 by broth dilution technique; assay type: functional; conditions: serovar kurstaki; outline: as §1
Staphylococcus aureus [5] = assay: Antimicrobial activity against Staphylococcus aureus ATCC 25923 by broth dilution technique; assay type: functional; outline: as §1
Streptococcus pyogenes = assay: Antimicrobial activity against Streptococcus pyogenes by broth dilution technique; assay type: functional
Outline: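 Tryptose Phosphate Broth dilution. Compounds are dissolved in DMSO, with DMSO at most 1% v/v final. MIC is taken as the lowest concentration with complete growth inhibition.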

Staphylococcus aureus [6] = assay: Antimicrobial activity against penicillin-resistant Staphylococcus aureus by broth dilution technique; assay type: functional; outline: as §3
Haemophilus influenzae = assay: Antimicrobial activity against Haemophilus influenzae by broth dilution technique; assay type: functional
Outline: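 Haemophilus Test Medium broth dilution. Compounds in DMSO are added to final dilutions, with DMSO at most 1% v/v. MIC is the lowest concentration completely inhibiting growth.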

[7] = system: Staphylococcus epidermidis; assay: Antimicrobial activity against Staphylococcus epidermidis ATCC 12228 by broth dilution technique
[8] = system: Staphylococcus haemolyticus; assay: Antimicrobial activity against Staphylococcus haemolyticus by broth dilution technique; assay type: functional; outline: as §1
Micrococcus luteus = assay: Antimicrobial activity against Sarcina lutea by broth dilution technique; assay type: functional; outline: as §1
Priestia megaterium = assay: Antimicrobial activity against Bacillus megaterium by broth dilution technique; assay type: functional; outline: as §1
Saccharomyces cerevisiae [9] = assay: Antimicrobial activity against Saccharomyces cerevisiae ATCC 9763 by broth dilution technique; assay type: functional; outline: as §2
Aspergillus niger [10] = assay: Antimicrobial activity against Aspergillus niger ATCC 6275 by broth dilution technique; assay type: functional; outline: as §2
Candida tropicalis [11] = assay: Antimicrobial activity against Candida tropicalis ATCC 1369 by broth dilution technique; assay type: functional; outline: as §2

SMILES	MIC (Bacillus subtilis)	MIC (Enterococcus faecalis)	Activity (Escherichia coli)	Activity (Saccharomyces cerevisiae [1])	Activity (Candida tropicalis [2])	MIC [3]	MIC (Streptococcus agalactiae)	MIC (Enterococcus faecium)	Activity (Aspergillus niger [4])	MIC (Bacillus thuringiensis)	MIC (Staphylococcus aureus [5])	MIC (Streptococcus pyogenes)	MIC (Staphylococcus aureus [6])	MIC (Haemophilus influenzae)	MIC [7]	MIC [8]	MIC (Micrococcus luteus)	MIC (Priestia megaterium)	other results
COc1ccc(/C=C2\S/C(=N/c3nccs3)NC2=O)cc1	1.5 µg/mL (≈ 4.73 µM)	> 100 µg/mL	inactive	inactive	inactive	12 µg/mL (≈ 37.8 µM)	3 µg/mL (≈ 9.45 µM)	> 100 µg/mL	inactive	3 µg/mL (≈ 9.45 µM)	12 µg/mL (≈ 37.8 µM)	12 µg/mL (≈ 37.8 µM)	3 µg/mL (≈ 9.45 µM)	0.3 µg/mL (≈ 0.945 µM)	6 µg/mL (≈ 18.9 µM)	12 µg/mL (≈ 37.8 µM)	6 µg/mL (≈ 18.9 µM)	1.5 µg/mL (≈ 4.73 µM)	–
O=C1CS/C(=N\c2nsc3ccccc23)N1	50 µg/mL (≈ 201 µM)	> 100 µg/mL	inactive	inactive	inactive	> 100 µg/mL	> 100 µg/mL	> 100 µg/mL	inactive	> 100 µg/mL	> 100 µg/mL	> 100 µg/mL	> 100 µg/mL	3 µg/mL (≈ 12 µM)	> 100 µg/mL	> 100 µg/mL	> 100 µg/mL	100 µg/mL (≈ 401 µM)	–
O=C1CS/C(=N/c2nc3ccccc3s2)N1	12 µg/mL (≈ 48.1 µM)	> 100 µg/mL	–	–	–	100 µg/mL (≈ 401 µM)	> 100 µg/mL	> 100 µg/mL	–	25 µg/mL (≈ 100 µM)	25 µg/mL (≈ 100 µM)	> 100 µg/mL	25 µg/mL (≈ 100 µM)	0.7 µg/mL (≈ 2.81 µM)	100 µg/mL (≈ 401 µM)	50 µg/mL (≈ 201 µM)	50 µg/mL (≈ 201 µM)	25 µg/mL (≈ 100 µM)	MIC (Saccharomyces cerevisiae [9]): 50 µg/mL (≈ 201 µM); MIC (Aspergillus niger [10]): 25 µg/mL (≈ 100 µM); MIC (Candida tropicalis [11]): 50 µg/mL (≈ 201 µM)
O=C1N/C(=N/c2nsc3ccccc23)S/C1=C\c1ccccc1[N+](=O)[O-]	> 100 µg/mL	100 µg/mL (≈ 261 µM)	inactive	inactive	inactive	> 100 µg/mL	> 100 µg/mL	> 100 µg/mL	inactive	3 µg/mL (≈ 7.84 µM)	3 µg/mL (≈ 7.84 µM)	> 100 µg/mL	50 µg/mL (≈ 131 µM)	1.5 µg/mL (≈ 3.92 µM)	> 100 µg/mL	> 100 µg/mL	> 100 µg/mL	> 100 µg/mL	–

— ChEMBL document CHEMBL1142406, “2-Heteroarylimino-5-benzylidene-4-thiazolidinones analogues of 2-thiazolylimino-5-benzylidene-4-thiazolidinones with antimicrobial activity: synthesis and structure-activity relationship” (2008)
